ChEMBL document CHEMBL1125590, “Purine and 1-deazapurine ribonucleosides and deoxyribonucleosides: synthesis and biological activity” (J Med Chem, 1991)

Columns and labels:
Adenosine deaminase [1] = target: T1, Adenosine deaminase (Bos taurus, UniProt P56658); experiment: Compound was tested for the inhibition of Adenosine deaminase from calf intestine.
T1 sequence (P56658 whole entry): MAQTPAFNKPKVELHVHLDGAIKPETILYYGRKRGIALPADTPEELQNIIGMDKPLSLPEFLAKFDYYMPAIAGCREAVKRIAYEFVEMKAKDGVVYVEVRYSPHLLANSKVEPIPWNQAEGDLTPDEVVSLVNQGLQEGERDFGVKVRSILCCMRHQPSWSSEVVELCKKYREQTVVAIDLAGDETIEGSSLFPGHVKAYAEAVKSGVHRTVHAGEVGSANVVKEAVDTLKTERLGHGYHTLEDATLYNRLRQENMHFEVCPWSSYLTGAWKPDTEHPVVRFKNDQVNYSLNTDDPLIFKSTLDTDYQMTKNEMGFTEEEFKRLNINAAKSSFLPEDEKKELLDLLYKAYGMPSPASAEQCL

L1210 = experiment: Compound was tested for its antitumor activity to inhibit 50% of tumor cell growth in mouse leukemia L1210 cell lines.; type: functional; conditions: read-out: ID50 (the source's name)
Outline: (§1)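 L1210 and P388 murine leukemia cells were kept in RPMI 1640 with 10% fetal calf serum, penicillin and streptomycin, plus 1 mM β-mercaptoethanol added at 1% (L1210) or 2% (P388). Stocks were 1 mg/mL in 5% DMSO, diluted in water (0.5% DMSO at the top dose). Cells were plated at 3×10^4/mL and treated immediately for 72 h, then Coulter-counted as % of control; IC50 was taken from concentration–response curves.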

P388 = experiment: Compound was tested for its antitumor activity to inhibit 50% of tumor cell growth in mouse leukemia P388 cell lines.; type: functional; conditions: read-out: ID50 (the source's name); outline: as §1
Adenosine deaminase [2] = target: T1, Adenosine deaminase; experiment: Compound was tested for the inhibition of Adenosine deaminase from calf intestine; NA indicates not active

Row | Structure (SMILES) | Ki (Adenosine deaminase [1]) [µM] | IC50 (L1210) [µM] | IC50 (P388) [µM] | Ki (Adenosine deaminase [2])
1 | O=[N+]([O-])c1cc(Cl)nc2c1ncn2C1O[C@H](CO)[C@@H](O)[C@H]1O (stereo partly specified) |  | 0.9 | 1.5 | Not Active
2 | OC[C@H]1O[C@@H](n2cnc3c(NO)ccnc32)C[C@@H]1O | 0.27 | > 100 | 67.6 | 
3 | OC[C@H]1O[C@@H](n2cnc3/c(=N\O)[nH]cnc32)[C@H](O)[C@@H]1O |  | 3.1 | 1.6 | 
4 | Cc1ccc(C(=O)OC[C@H]2O[C@@H](n3cnc4c(NO)nc(Cl)nc43)C[C@@H]2OC(=O)c2ccc(C)cc2)cc1 |  | 4.9 | 10.4 | Not Active
5 | OC[C@H]1OC(n2cnc3c(NO)nc(Cl)nc32)[C@H](O)[C@@H]1O (stereo partly specified) |  | 94.4 | 75.5 | Not Active
6 | Nc1ncnc2c1ncn2[C@@H]1O[C@H](CO)[C@@H](O)[C@@H]1O [VIDARABINE] |  | 21.7 | 16.8 | 

Next, values leading:

Row | Ki (Adenosine deaminase [1]) [µM] | IC50 (L1210) [µM] | IC50 (P388) [µM] | Ki (Adenosine deaminase [2]) | Structure (SMILES)
7 | 5.3 | 22.5 | 16.9 |  | Cc1ccc(C(=O)OC[C@H]2O[C@@H](n3cnc4c(NO)ccnc43)C[C@@H]2OC(=O)c2ccc(C)cc2)cc1
8 |  | 4.8 | 4.3 | Not Active | Cc1ccc(C(=O)OC[C@H]2O[C@@H](n3cnc4c(NO)cc(Cl)nc43)C[C@@H]2OC(=O)c2ccc(C)cc2)cc1
9 | 1.2 | 5.3 | 4.9 |  | OC[C@H]1O[C@@H](n2cnc3c(NO)ccnc32)[C@H](O)[C@@H]1O
10 |  | 14.9 | 20.6 | Not Active | O=[N+]([O-])c1ccnc2c1ncn2[C@H]1C[C@H](O)[C@@H](CO)O1
11 | 69 | 91 | 60 |  | OC[C@H]1OC(n2cnc3c(NO)cc(Cl)nc32)[C@H](O)[C@@H]1O (stereo partly specified)
